Assay results taken from ChEMBL document CHEMBL5149972, “Novel Antimalarial Tetrazoles and Amides Active against the Hemoglobin Degradation Pathway in Plasmodium falciparum” (J Med Chem, 2021).
In brackets after ≈: the same amount, converted by molar mass.

Assays:
Plasmodium falciparum [1] = test: Antiplasmodial activity against drug resistant Plasmodium falciparum Dd2 infected in human RBC assessed as parasite growth inhibition incubated for 72 hrs by SYBR Green dye based fluorescence assay; format: functional, organism-based; details: Plasmodium falciparum, Dd2, Erythrocyte, 72 h
Method in brief: (§1)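 Blood-stage cultures at 2% hematocrit, human O+ RBCs, RPMI 1640 + 25 mM HEPES, 0.5% Albumax-I, 23 mM bicarbonate, 92 μM hypoxanthine. Start at 0.5% parasitemia; 72 h at 37°C, 5% CO₂; freeze-thaw, then SYBR Green in saponin/Triton lysis buffer, 4 h RT dark; fluorescence ex 485/em 535 nm. 10-point curves, technical duplicates or triplicates, final 0.5% DMSO; four-parameter fit gives EC₅₀; mean ± std dev of biological replicates.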

Plasmodium falciparum [2] = test: Antiplasmodial activity against Plasmodium falciparum mature stage V gametocyte assessed as inhibition of female gametocyte formation by luciferase reporter assay; format: functional, organism-based
Plasmodium falciparum [3] = test: Antiplasmodial activity against Plasmodium falciparum mature stage V gametocyte assessed as inhibition of male gametocyte formation at 25 uM by luciferase reporter assay; format: functional, organism-based
Plasmodium falciparum [4] = test: Antiplasmodial activity against asexual blood stage Plasmodium falciparum 3D7 infected in human RBC assessed as parasite growth inhibition incubated for 72 hrs by SYBR Green dye based fluorescence assay; format: functional, organism-based; details: Plasmodium falciparum, 3D7, Erythrocyte, 72 h; method in brief: as §1
[5] = Metabolic stability in human liver microsomes assessed as intrinsic clearance per mg of protein at 1 uM incubated for 60 mins presence of NADPH regenerating buffer system by LC-MS analysis; format: ADME, Microsome; details: 1 h
[6] = Kinetic solubility of compound in PBS at pH 2 by HPLC analysis; format: physicochemical; details: read-out: Kinetic_solubility
HepG2 = test: Cytotoxicity against human HepG2 cells assessed as reduction in cell viability incubated for 72 hrs by CellTiter-Glo assay; format: toxicity, cell-based; details: hepg2, 72 h
Plasmodium berghei = test: Antiplasmodial activity against liver stage Plasmodium berghei ANKA expressing GFP-Luc-SMCO infected in human HepG2-A16-CD81EGFP cells assessed as reduction in liver-stage development of luciferase-expressing parasite by luciferase reporter gene based bioluminescence assay; format: functional, organism-based
Method in brief: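 Pb-Luc (P. berghei ANKA-GFP-Luc-SMCON) sporozoites infect HepG2-A16-CD81EGFP cells in phenol red-free DMEM with 5% FBS, glutamine, penicillin/streptomycin; compounds scored for blocking liver-stage development by luciferase signal.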

[7] = Kinetic solubility of compound in PBS at pH 6.5 by HPLC analysis; format: physicochemical; details: read-out: Kinetic_solubility

## Cc1ccccc1N(C)C(=O)C(c1cccnc1)N(Cc1cc(C(F)(F)F)ccc1F)C1CC1 (racemic)
Plasmodium falciparum [1]
  EC50: 460 nM
Plasmodium falciparum [2]
  EC50: > 25 µM
Plasmodium falciparum [3]
  EC50: 60 µM
Plasmodium falciparum [4]
  EC50: 310 nM
[5]
  CLH: 548 µL/min/mg
[6]
  solubility kinetic: > 47 µg/mL
HepG2
  CC50: > 30 µM
Plasmodium berghei
  EC50: 7 µM
[7]
  solubility kinetic: 1.5 µg/mL (≈ 3.18 µM)
